# Experimental data reported in ChEMBL document CHEMBL3393048, “Discovery of potent cytotoxic ortho-aryl chalcones as new scaffold targeting tubulin and mitosis with affinity-based fluorescence” (J Med Chem, 2014).
# pIC50: −log10 of the molar value. Calls of active or inactive are those of the source. The rule behind the calls is not given here.
# Experiments:
# SW480 = test: Antiproliferative activity against human SW480 cells after 48 hrs by SRB method; assay type: functional, cell-based; details: SW480, 48 h
# How it was run: (§1)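 SRB assay. Cells in DMEM high glucose with 10% FBS were seeded at 5000/well and grown 24 h; a day-0 plate was fixed at that point. Compounds were added in triplicate for 48 h. IC50 came from nonlinear regression of dose–response curves from at least two independent experiments.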
# A549 [1] = test: Drug resistance index, ratio of IC50 for cis-platinum-resistant human A549 cells to IC50 for human A549 cells; assay type: functional
# How it was run: (§2)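 Drug resistance index = IC50 in the resistant line / IC50 in its parental line. […] Pairs: A549/CDDP vs A549, MCF-7/DOX vs MCF-7, A2780/TAX vs A2780, HCT-8/VCT vs HCT-8.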
# [2] = Drug resistance index, ratio of IC50 for vincristine-resistant human HCT8 cells to IC50 for human HCT8 cells; assay type: functional, HCT-8; how it was run: as §2
# HepG2 = test: Antiproliferative activity against human HepG2 cells after 48 hrs by SRB method; assay type: functional, cell-based; details: HepG2, 48 h; how it was run: as §1
# MCF7 [3] = test: Antiproliferative activity against human MCF7 cells after 48 hrs by SRB method; assay type: functional, cell-based; details: MCF7, 48 h; how it was run: as §1
# MCF7 [4] = test: Antiproliferative activity against doxorubicin-resistant human MCF7 cells after 48 hrs by SRB method; assay type: functional, cell-based; details: MCF7, 48 h; how it was run: as §1
# A549 [5] = test: Cell cycle arrest in human A549 cells assessed as accumulation at G2/M phase at 125 nM after 24 hrs by Hoechst 33342 staining-based ArrayScanVTI analysis; assay type: functional
# How it was run: (§3)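 A549 cells were seeded at 5000/well, cultured overnight, then treated 24 h over a 7.81–250 concentration series. Cells were fixed in prewarmed paraformaldehyde 10 min, permeabilized with Triton X-100, and nuclei stained with Hoechst 33342. Imaging was by ArrayScan VTI high-content analysis. Phase percentage = cells within a gated fluorescence intensity / total cells counted.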
# A549 [6] = test: Antiproliferative activity against human A549 cells after 48 hrs by SRB method; assay type: functional, cell-based; details: A549, 48 h
# How it was run: as §1, with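 “h. Cells were fixed with TCA at 4 °C for 1 h, stained with 0.4% SRB, and the dye was solubilized in 10 mM Tris pH 10.4. OD was read at 515 nm with day-0 OD subtracted.” for “h.”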
# Tubulin = test: Inhibition of tubulin polymerization (unknown origin) by DAPI staining-based fluorescence microscopy; assay type: protein-complex assay, Homo sapiens
# How it was run: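 Purified tubulin (99% pure; 20 μM as supplied) mixed with compound in general tubulin buffer (80 mM PIPES pH 6.9, 2.0 mM MgCl₂, 0.5 mM EGTA) with 1 mM GTP, 20% glycerol and DAPI reporter. Polymerization tracked kinetically at 37 °C as fluorescence rise (ex 360, em 450 nm). Duplicate wells per concentration. IC50 from at least two independent experiments.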
# MCF7 [7] = test: Drug resistance index, ratio of IC50 for doxorubicin-resistant human MCF7 cells to IC50 for human MCF7 cells; assay type: functional; how it was run: as §2
# A549 [8] = test: Antiproliferative activity against cis-platinum-resistant human A549 cells after 48 hrs by SRB method; assay type: functional, cell-based; details: A549, 48 h
# How it was run: as §1, with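 “h. Cells were fixed with TCA at 4 °C for 1 h, stained with 0.4% SRB, and the dye was solubilized in 10 mM Tris pH 10.4. OD was read at 515 nm with day-0 OD subtracted.” for “h.”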
# A2780 [9] = test: Antiproliferative activity against taxol-resistant human A2780 cells after 48 hrs by SRB method; assay type: functional, cell-based; details: A2780, 48 h; how it was run: as §1
# A2780 [10] = test: Drug resistance index, ratio of IC50 for taxol-resistant human A2780 cells to IC50 for human A2780 cells; assay type: functional; how it was run: as §2
# [11] = Antiproliferative activity against human CNE2 cells after 48 hrs by SRB method; assay type: functional, cell-based; details: CNE-2, 48 h; how it was run: as §1
# A2780 [12] = test: Antiproliferative activity against human A2780 cells after 48 hrs by SRB method; assay type: functional, cell-based; details: A2780, 48 h; how it was run: as §1
# [13] = Antiproliferative activity against vincristine-resistant human HCT8 cells after 48 hrs by SRB method; assay type: functional, cell-based; details: HCT-8, 48 h
# How it was run: as §1, with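 “h. Cells were fixed with TCA at 4 °C for 1 h, stained with 0.4% SRB, and the dye was solubilized in 10 mM Tris pH 10.4. OD was read at 515 nm with day-0 OD subtracted.” for “h.”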
# A549 [14] = test: Cell cycle arrest in human A549 cells assessed as accumulation at G2/M phase at 7.81 to 250 nM after 24 hrs by Hoechst 33342 staining-based ArrayScanVTI analysis; assay type: functional; how it was run: as §3
# [15] = Antiproliferative activity against human HCT8 cells after 48 hrs by SRB method; assay type: functional, cell-based; details: HCT-8, 48 h; how it was run: as §1
# A549 [16] = test: Cell cycle arrest in human A549 cells assessed as accumulation at G2/M phase at 31.25 nM after 24 hrs by Hoechst 33342 staining-based ArrayScanVTI analysis; assay type: functional
# A549 [17] = test: Induction of apoptosis in human A549 cells assessed as early apoptotic cells at 0.25 uM after 48 hrs by Annexin V-FITC/propidium iodide staining-based flow cytometry (reference value: 0.47%); assay type: functional
# A549 [18] = test: Induction of apoptosis in human A549 cells assessed as viable cells at 0.25 uM after 48 hrs by Annexin V-FITC/propidium iodide staining-based flow cytometry (reference value: 99.37%); assay type: functional; details: A549, 48 h, read-out: Activity
# A549 [19] = test: Induction of apoptosis in human A549 cells assessed as necrotic cells at 0.25 uM after 48 hrs by Annexin V-FITC/propidium iodide staining-based flow cytometry (reference value: 0.06%); assay type: functional
# A549 [20] = test: Induction of apoptosis in human A549 cells assessed as late apoptotic cells at 0.25 uM after 48 hrs by Annexin V-FITC/propidium iodide staining-based flow cytometry (reference value: 0.10%); assay type: functional
# Tubulin (Homo sapiens) = Tubulin (Homo sapiens) (UniProt P68371+Q9H4B7+P0DPH7+P68366+Q13509+Q71U36+P04350+Q3ZCM7+P07437+P68363+Q9BQE3+Q6PEY2+Q13885+Q9BVA1+Q9BUF5); test: Inhibition of tubulin polymerization (unknown origin) at 5 uM by DAPI staining-based fluorescence microscopy; assay type: protein-complex assay
structure (smiles),measurement,setting,value
COc1ccc(/C=C/C(=O)c2ccccc2-c2ccc(F)cc2)cc1,pIC50,SW480,7.21
same,Ratio IC50,A549 [1],1.1
same,Ratio IC50,[2],1
same,pIC50,HepG2,7.03
same,pIC50,MCF7 [3],6.17
same,pIC50,MCF7 [4],6.92
same,Activity,A549 [5],Active
same,pIC50,A549 [6],6.85
same,pIC50,Tubulin,5.74
same,Ratio IC50,MCF7 [7],0.29
same,pIC50,A549 [8],6.68
same,pIC50,A2780 [9],6.16
same,Ratio IC50,A2780 [10],4.1
same,pIC50,[11],7.28
same,pIC50,A2780 [12],6.77
same,pIC50,[13],6.64
same,Activity,A549 [14],Active
same,pIC50,[15],6.66
COc1cc2c(c(OC)c1OC)-c1ccc(OC)c(=O)cc1[C@@H](NC(C)=O)CC2 [COLCHICINE],Activity,A549 [16],Active
same,pIC50,A549 [6],7.30
same,Activity,A549 [17],36.19%
same,viability at 0.25 µM,A549 [18],19.2%
same,Activity,A549 [19],6.93%
same,Activity,A549 [20],37.72%
COc1ccc(/C=C/C(=O)c2ccccc2-c2ccc(OC)c(OC)c2)cc1OC,pIC50,SW480,5.12
same,pIC50,HepG2,5.49
same,pIC50,MCF7 [3],5.31
same,pIC50,A549 [6],5.07
same,inhibition,Tubulin (Homo sapiens),inactive
same,pIC50,[11],5.60
